Source: PubChem (several laboratories)
Hits are enriched below; roughly 2% of the tested compounds scored in any of these assays.
TROY NFkB inh = inhibitors of TROY-driven NF-kB signaling, primary screen, Q293 LMP1-TROYcd cells, NF-kB luciferase, uHTS; 0.98% of 360,000 active; inhibition, % at 10 µM; Q293 LMP1-TROYcd NF-kB luciferase reporter, 4 h; AID 1347056, 2019;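 active = compounds whose plate-normalised and pattern-corrected inhibition of the luciferase reporter signal at the single screening dose is 50% or more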
LGR2 inh = inhibitors of bursicon-induced LGR2 CRE-luciferase signal, primary screen, cell-based, HEK293, CRE-luciferase reporter, bursicon stimulation; bursicon-stimulated, 4 h; inhibition, % at 9.99 µM; 0.35% of 380,000 active;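 active = drop in luminescence signal, shown as inhibition above about 50% in the replicate tests, limit read from the data, passing the limit was not always enough; inconclusive = probably only some replicates passing the limit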;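 note: agonist challenge used bursicon conditioned medium at about half maximal strength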
Xi reactivation = activators of inactive X chromosome reactivation, primary screen, imaging, XiGFP fibroblasts, GFP high-content imaging, set 2 | XiGFP mouse fibroblasts, % GFP-positive cells imaging, 3 d; cells co-treated with 5-aza-dC sensitizer; scaled so ellipticine positive control = 100% | activation, % at 7.58 µM | 0.055% of 360,000 active | AID 743238, 2013;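 active = mean normalized replicate activation at least 10% and every replicate at or above 10%; inconclusive = only one of the two criteria met; inactive = mean below 10% and not all replicates reach 10%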
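System: 68-5-11 XiGFP fibroblast line; Timing: 3 days compound exposure; Compound dosing: one concentration, pinned; Benchmarks: positive control ellipticine, 6 µM final; Buffer or medium: DMEM containing 5-aza-dC.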
TWEAK-Fn14 inh = inhibitors of TWEAK-Fn14 signaling, primary screen, luciferase reporter cells, uHTS; TWEAK-stimulated Fn14 reporter cells, luciferase luminescence, 8 h; inhibition, % at 10 µM; 2% of 360,000 active; in the data active = inhibition above about 50%
CaV13 ICDI inh = Disruptors of the CACNA1D IQ motif to Ca2+-dependent inactivation inhibitor domain association, primary screening, Förster resonance energy transfer in intact living … | HEK cells, CFP/YFP FRET ICDI-IQ, plate reader, 10 min; percent FRET-ratio fall versus neutral wells | inhibition, % at 12.3 µM | 0.098% of 340,000 active | AID 743397;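 active = mean replicate inhibition of at least 30% and at least 1% of replicates passing that level; inconclusive = only one of the two criteria is met; inactive = neither criterion is met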
Of the large screens only hits and unclear results are named; the others gave an inactive call.

CCCNC(=O)N(C)C[C@H]1Oc2ncc(-c3ccncc3)cc2C(=O)N([C@@H](C)CO)C[C@@H]1C	none (no result: TROY NFkB inh, TWEAK-Fn14 inh, CaV13 ICDI inh)
O=C(NCCc1ccccc1)c1cccc(N2CCCC2=O)c1	TROY NFkB inh 61.9, TWEAK-Fn14 inh 82.7 (no result: LGR2 inh, Xi reactivation, CaV13 ICDI inh)
CCc1ccc(-c2csc(NC(=O)c3cccnc3)n2)cc1	TWEAK-Fn14 inh 61
O=C(C[C@H]1C=C[C@H](NC(=O)c2ccncc2)[C@@H](CO)O1)NCc1ccncn1	none (no result: TROY NFkB inh, TWEAK-Fn14 inh, CaV13 ICDI inh)
CCOc1ccc(C(C(=O)NCC2CCCO2)N(C(=O)c2snc(C(N)=O)c2N)c2ccccc2F)cc1 (configuration not stated)	TWEAK-Fn14 inh 57
CC1OC2CC(=O)OC2C2=C1C(=O)c1c(O)cccc1C2=O (configuration not stated)	TROY NFkB inh 57.2, LGR2 inh 100.0, TWEAK-Fn14 inh 106.9 (no result: Xi reactivation, CaV13 ICDI inh)
CO[C@@H]1CN(C)C(=O)c2ccc(NC(=O)Nc3ccc4c(c3)OCO4)cc2OC[C@H](C)NC[C@H]1C	none (no result: TROY NFkB inh, TWEAK-Fn14 inh, CaV13 ICDI inh)
COC(=O)c1sc(-c2ccc(C(C)(C)C)cc2)cc1NC(=O)c1ccccc1C(=O)O	TROY NFkB inh 52, Xi reactivation inconclusive
Cc1cc(/C=N/n2cnnc2)c(C)n1-c1ccc(Cl)cc1	none
C[C@@H]1CCCCO[C@@H](CN(C)C(=O)Nc2ccc3c(c2)OCO3)[C@H](C)CN([C@@H](C)CO)C(=O)c2cc(NC(=O)Nc3ccc(C(F)(F)F)cc3)ccc2O1	none (no result: TROY NFkB inh, TWEAK-Fn14 inh, CaV13 ICDI inh)
COc1ccc(C(C(=O)NCC2CCCO2)N(Cc2ccco2)C(=O)c2snc(C(N)=O)c2N)cc1OC (configuration not stated)	TWEAK-Fn14 inh 52
COc1ccc(S(=O)(=O)N2CCCC2CNC(=O)C(=O)NC2CCCCCC2)cc1 (configuration not stated)	none
CC(=O)N1[C@@H](CO)[C@H](c2ccccc2)C12CN(C(=O)Nc1ccccc1F)C2	none (no result: TROY NFkB inh, TWEAK-Fn14 inh, CaV13 ICDI inh)
COc1ccc(/C=C2\SC(=O)N(CCCC(=O)Nc3cc(Cl)ccc3C(=O)O)C2=O)cc1	TROY NFkB inh 84.5, TWEAK-Fn14 inh 104.0
CCN(CC)CCOC(=O)c1ccc(NC(=O)CCCN2C(=O)S/C(=C/c3ccc(OC)cc3)C2=S)cc1	TWEAK-Fn14 inh 72.5 (no result: LGR2 inh, Xi reactivation, CaV13 ICDI inh)
COc1ccc(-c2nnc(SCC(=O)NCCc3ccccc3)o2)cc1	TWEAK-Fn14 inh 87 (no result: TROY NFkB inh, LGR2 inh, Xi reactivation)
N/C(=N\OC(=O)c1cccc(F)c1)c1ccccn1	TROY NFkB inh 61, LGR2 inh inconclusive, TWEAK-Fn14 inh 84
COc1ccc(-c2nnc(SCc3nc4ccccc4c(=O)[nH]3)o2)cc1	TROY NFkB inh 56, TWEAK-Fn14 inh 51
CCc1ccc(CN(C)C(=O)c2cc(COc3cccc4cnccc34)on2)cc1	TWEAK-Fn14 inh 57.5
Cc1cc(N/C=C/C(=O)c2cccs2)ccc1F	none
Cc1cc(C(=O)N/N=C2\CC(=O)CC(C)(C)C2)c(C)n1-c1ccc(F)cc1	none
CCCNC(=O)[C@@H]1[C@@H](CO)[C@@H]2Cn3c(ccc(/C=C/c4ccccc4)c3=O)[C@@H]2N1CC	none (no result: TROY NFkB inh, TWEAK-Fn14 inh, CaV13 ICDI inh)
C[C@@H]1CN([C@@H](C)CO)C(=O)c2c(c3ccccc3n2C)-c2ccccc2CO[C@@H]1CN(C)S(=O)(=O)c1ccc(Cl)cc1	none (no result: TROY NFkB inh, TWEAK-Fn14 inh, CaV13 ICDI inh)
COCC(=O)Nc1ccc2c(c1)C(=O)N(C)C[C@@H](OC)[C@H](C)CN(C(=O)c1cnccn1)[C@H](C)CO2	none (no result: TROY NFkB inh, TWEAK-Fn14 inh, CaV13 ICDI inh)
COc1cc(-c2nc(-c3ccc4c(c3)-c3ccccc3S4(=O)=O)c(-c3ccccc3)[nH]2)cc(OC)c1O	TWEAK-Fn14 inh 59 (no result: LGR2 inh, Xi reactivation)
CC(=O)Nc1cc2nn(-c3ccccc3)nc2cc1Cl	none (no result: LGR2 inh, Xi reactivation)
C[C@@H]1CN([C@@H](C)CO)C(=O)c2cccc(NS(=O)(=O)c3ccc(Cl)cc3)c2O[C@@H]1CN(C)S(=O)(=O)c1cn(C)cn1	none (no result: TROY NFkB inh, TWEAK-Fn14 inh, CaV13 ICDI inh)
COCCn1c(C)cc(C(=O)COC(=O)c2ccc(Br)o2)c1C	TROY NFkB inh 55, TWEAK-Fn14 inh 55
CN(C)S(=O)(=O)c1cccc(-c2cn3cc(Cl)ccc3n2)c1	none (no result: LGR2 inh, Xi reactivation, CaV13 ICDI inh)
Cc1noc(C)c1S(=O)(=O)Nc1ccc2c(c1)C(=O)N([C@H](C)CO)C[C@H](C)[C@@H](CN(C)C(=O)c1ccccc1)OCCCC[C@H](C)O2	none (no result: TROY NFkB inh, TWEAK-Fn14 inh, CaV13 ICDI inh)
CCn1c(SCC(=O)OCc2ccccc2)nnc1-c1ccco1	none (no result: Xi reactivation)
COc1ccc(C(=O)Nc2nnc(-c3ccco3)s2)cc1	LGR2 inh 81, TWEAK-Fn14 inh 85 (no result: Xi reactivation, CaV13 ICDI inh)
O=C(c1cc(-c2ccc3c(c2)OCO3)on1)N1CCOCC1	TWEAK-Fn14 inh 77.2 (no result: LGR2 inh, Xi reactivation)
Cc1ccc(C2(c3ccc(C)cc3)CC2C(=O)Nc2ccc([N+](=O)[O-])cc2O)cc1 (configuration not stated)	TROY NFkB inh 56.0, TWEAK-Fn14 inh 65.5 (no result: LGR2 inh, Xi reactivation, CaV13 ICDI inh)
COc1ccc(C(=S)N2CCOCC2)cc1OC(=O)c1ccc([N+](=O)[O-])cc1[N+](=O)[O-]	TWEAK-Fn14 inh 100
CO[C@@H]1CC[C@H]2CCN(C)C(=O)C[C@@H](c3ccccc3)CN(C)C(=O)c3cccc(C#N)c3OC[C@H]1O2	none (no result: TROY NFkB inh, TWEAK-Fn14 inh, CaV13 ICDI inh)
COC(=O)C1=CN(C)C=C(C(=O)OC)C1c1ccccc1Cl	CaV13 ICDI inh 35.8 (no result: LGR2 inh, Xi reactivation)
C[C@@H]1CN([C@@H](C)CO)C(=O)c2cccc(NS(=O)(=O)c3cn(C)cn3)c2O[C@@H]1CN(C)S(=O)(=O)c1ccc(Cl)cc1	none (no result: TROY NFkB inh, TWEAK-Fn14 inh, CaV13 ICDI inh)
O=C(c1ccncc1)N1CC(=O)N2[C@H](CO)[C@H](c3ccc(C#CCC4CCCC4)cc3)[C@@H]2C1	none (no result: TROY NFkB inh, LGR2 inh, TWEAK-Fn14 inh, CaV13 ICDI inh)
O=C(Nc1nc(-c2ccccc2)cs1)c1ccc(N2CCOCC2)c([N+](=O)[O-])c1	TROY NFkB inh 83, TWEAK-Fn14 inh 106 (no result: LGR2 inh, Xi reactivation, CaV13 ICDI inh)
COc1ccc2c3c(n(C)c2c1)[C@H](CO)N(C(=O)C1CCC1)CC31CN(C(=O)CN(C)C)C1	none (no result: TROY NFkB inh, TWEAK-Fn14 inh, CaV13 ICDI inh)
O=C(O)c1ccc(/C=N/Nc2nc3ccccc3[nH]2)cc1	none
COc1ccc(CN(C)C(=O)c2cccc(NC(=O)CC3SC(N4CCCCC4)=NC3=O)c2)c(OC)c1 (configuration not stated)	TWEAK-Fn14 inh 74
O=C(NNC(=O)c1cc(-c2ccncc2)nc2ccccc12)Nc1ccc(F)cc1	none
CC(=O)NC[C@H]1[C@@H](c2ccc(C#C[C@@H](C)O)cc2)[C@@H](CO)N1Cc1ccccn1	none (no result: TROY NFkB inh, TWEAK-Fn14 inh, CaV13 ICDI inh)
Cc1cc(C)c(S(=O)(=O)/N=C2/C=C(Sc3ncn[nH]3)C(=O)c3ccccc32)cc1C	TROY NFkB inh 59, TWEAK-Fn14 inh 94
O=C(CSc1nc2ccccc2[nH]1)N/N=C/c1ccncc1	TROY NFkB inh 56.6
CCn1c(Sc2ccc([N+](=O)[O-])cn2)nnc1-c1ccco1	TWEAK-Fn14 inh 55
COc1ccccc1C(=O)NCCOc1ccc(C(C)(C)C)cc1	none
CC(=O)c1c(C)[nH]c(C(=O)OCC(=O)Nc2cc(S(=O)(=O)N3CCCC3)ccc2Cl)c1C	none
